Measurements as given in ChEMBL document CHEMBL4270564, “Synergistic inhibition of the Hedgehog pathway by newly designed Smo and Gli antagonists bearing the isoflavone scaffold” (Eur J Med Chem, 2018).
The source made the active and inactive calls. The rule behind the calls is not given here.

Tests used:
[1] = molecular target: T1, Zinc finger protein GLI1 (Mus musculus) (UniProt P47806); assay: Inhibition of Gli1 transcriptional activity in Smo-/- mouse embroyonic fibroblasts up to 20 uM after 24 hrs by renilla luciferase reporter gene assay
T1 sequence (whole entry): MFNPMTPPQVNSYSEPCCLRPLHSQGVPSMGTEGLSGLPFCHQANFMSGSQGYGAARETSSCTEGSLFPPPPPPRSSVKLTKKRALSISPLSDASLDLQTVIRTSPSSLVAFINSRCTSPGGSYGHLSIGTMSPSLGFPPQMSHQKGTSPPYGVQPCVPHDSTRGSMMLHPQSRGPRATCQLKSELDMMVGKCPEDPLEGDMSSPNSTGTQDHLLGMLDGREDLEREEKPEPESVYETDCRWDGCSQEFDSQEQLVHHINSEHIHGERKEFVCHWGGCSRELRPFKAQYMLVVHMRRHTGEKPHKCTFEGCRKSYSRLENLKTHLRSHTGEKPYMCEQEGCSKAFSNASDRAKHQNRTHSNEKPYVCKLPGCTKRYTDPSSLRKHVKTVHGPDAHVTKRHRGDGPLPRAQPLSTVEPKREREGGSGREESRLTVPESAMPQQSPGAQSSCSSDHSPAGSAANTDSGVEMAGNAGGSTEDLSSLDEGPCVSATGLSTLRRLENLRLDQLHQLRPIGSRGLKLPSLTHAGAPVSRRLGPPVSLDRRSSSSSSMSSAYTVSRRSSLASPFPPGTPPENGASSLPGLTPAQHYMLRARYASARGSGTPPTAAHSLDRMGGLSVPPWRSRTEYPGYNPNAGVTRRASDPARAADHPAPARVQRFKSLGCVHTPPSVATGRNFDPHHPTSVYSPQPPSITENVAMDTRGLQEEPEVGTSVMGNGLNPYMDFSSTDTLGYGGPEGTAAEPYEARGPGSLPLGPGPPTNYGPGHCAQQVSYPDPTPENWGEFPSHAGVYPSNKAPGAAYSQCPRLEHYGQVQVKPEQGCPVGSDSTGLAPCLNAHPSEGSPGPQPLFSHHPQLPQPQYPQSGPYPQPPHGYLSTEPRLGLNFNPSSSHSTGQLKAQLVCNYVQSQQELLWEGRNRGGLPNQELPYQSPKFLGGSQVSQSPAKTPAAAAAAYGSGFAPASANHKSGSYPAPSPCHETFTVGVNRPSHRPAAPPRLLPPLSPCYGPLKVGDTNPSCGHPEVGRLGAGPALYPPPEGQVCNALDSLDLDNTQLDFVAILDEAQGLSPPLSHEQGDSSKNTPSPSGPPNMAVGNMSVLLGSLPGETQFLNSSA
Summary of the method: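 Smo-/- MEFs were transfected with 12xGliBS-Luc and pRL-TK Renilla plus empty or Gli1 vector. They were treated with increasing concentrations of compound for 24 h; DMSO-only controls. Read-out was luciferase normalized to Renilla. Mean ± SD of three independent experiments; t-test versus DMSO.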

Medulloblastoma cell [2] = assay: Growth inhibition of mouse Ptch+/- medulloblastoma cells at 0.25 uM after 72 hrs relative to control; format: functional; details: read-out: GI
Summary of the method: (§1)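 Primary medulloblastoma cells were freshly isolated from Ptch+/- mouse tumors. They were kept in short-term culture in Neurobasal Media-A with B27 minus vitamin A to retain Hh sensitivity. Cells were exposed to single compounds for 72 h, and percent growth inhibition was reported as mean ± SD.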

Medulloblastoma cell [3] = assay: Growth inhibition of mouse Ptch+/- medulloblastoma cells at 0.5 uM after 72 hrs relative to control; format: functional; details: read-out: GI; summary of the method: as §1
Protein smoothened = Protein smoothened (Mus musculus, UniProt P56726); assay: Antagonist activity at smo in SAG-treated mouse Light2 cells after 48 hrs by renilla luciferase reporter gene assay; format: functional
Summary of the method: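 NIH3T3 Shh-Light II cells carry a stable Gli-responsive firefly luciferase reporter plus pRL-TK Renilla. They were stimulated with SAG 200 nM and treated with compound for 48 h. Read-out was dual-luciferase, as the Luciferase/Renilla ratio. Mean ± SD of three independent experiments, each in triplicate.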

Zinc finger protein GLI1 = molecular target: T2, Zinc finger protein GLI1 (Mus musculus, UniProt P47806); assay: Inhibition of Gli1 transcriptional activity in mouse embroyonic fibroblasts after 24 hrs by renilla luciferase reporter gene assay
T2 sequence (P47806 whole entry): T1 sequence (whole entry)
Summary of the method: (§2)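 Wild-type MEFs expressing ectopic Gli1 were transfected with 12XGliBS-Luc, pRL-TK Renilla and empty or Gli1 vector. They were exposed to rising compound concentrations for 24 h; DMSO-only controls. Luciferase/Renilla ratio; mean ± SD of three independent experiments.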

MEF [4] = assay: Downregulation of Gli1 levels in SuFu-/- mouse embroyonic fibroblasts up to 20 uM after 48 hrs by qRT-PCR
Medulloblastoma cell [5] = assay: Growth inhibition of mouse Ptch+/- medulloblastoma cells at 0.125 uM after 72 hrs relative to control; format: functional; details: read-out: GI; summary of the method: as §1
MEF [6] = assay: Downregulation of Gli2 levels in SuFu-/- mouse embroyonic fibroblasts up to 20 uM after 48 hrs by qRT-PCR
Medulloblastoma cell [7] = assay: Growth inhibition of mouse Ptch+/- medulloblastoma cells at 1 uM after 72 hrs relative to control; format: functional; details: read-out: GI; summary of the method: as §1
Medulloblastoma cell [8] = assay: Growth inhibition of mouse Ptch+/- medulloblastoma cells at 2 uM after 72 hrs relative to control; format: functional; details: read-out: GI
Medulloblastoma cell [9] = assay: Synergistic growth inhibition of mouse Ptch+/- medulloblastoma cells at 0.25 uM after 72 hrs in presence of Gli inhibitor GlaB; format: functional; details: read-out: GI
Summary of the method: (§3)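 Freshly isolated Ptch+/- mouse medulloblastoma primary cells were held in short-term Neurobasal-A/B27 (minus vitamin A) culture. They were treated for 72 h with a binary combination of a Gli1 antagonist and a Smo antagonist, each at the stated concentration. Percent growth inhibition was reported.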

Medulloblastoma cell [10] = assay: Synergistic growth inhibition of mouse Ptch+/- medulloblastoma cells at 0.5 uM after 72 hrs in presence of Gli inhibitor GlaB; format: functional; details: read-out: GI; summary of the method: as §3
[11] = molecular target: Protein smoothened (Mus musculus) (UniProt P56726); assay: Antagonist activity at smo in SuFu-/- mouse embroyonic fibroblasts assessed as downregulation of Gli1 mRNA levels after 48 hrs by qRT-PCR method; format: functional
Summary of the method: (§4)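 SuFu-/- MEFs were grown in DMEM with 10% FBS, antibiotics and L-glutamine, then treated with compound for 48 h; DMSO-only controls. Gli1 and Gli2 mRNA were measured by qRT-PCR and normalized to HPRT. Mean ± SD of three independent experiments; Student's t-test versus DMSO.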

[12] = molecular target: Protein smoothened (Mus musculus) (UniProt P56726); assay: Antagonist activity at smo in SuFu-/- mouse embroyonic fibroblasts assessed as downregulation of Gli2 mRNA levels after 48 hrs by qRT-PCR method; format: functional; summary of the method: as §4
Medulloblastoma cell [13] = assay: Synergistic growth inhibition of mouse Ptch+/- medulloblastoma cells at 0.125 uM after 72 hrs in presence of Gli inhibitor GlaB; format: functional; details: read-out: GI; summary of the method: as §3
[14] = molecular target: T1, Zinc finger protein GLI1 (Mus musculus); assay: Inhibition of Gli1 transcriptional activity in mouse embroyonic fibroblasts up to 30 uM after 24 hrs by renilla luciferase reporter gene assay; summary of the method: as §2

Chain of Protein smoothened (P56726 whole entry): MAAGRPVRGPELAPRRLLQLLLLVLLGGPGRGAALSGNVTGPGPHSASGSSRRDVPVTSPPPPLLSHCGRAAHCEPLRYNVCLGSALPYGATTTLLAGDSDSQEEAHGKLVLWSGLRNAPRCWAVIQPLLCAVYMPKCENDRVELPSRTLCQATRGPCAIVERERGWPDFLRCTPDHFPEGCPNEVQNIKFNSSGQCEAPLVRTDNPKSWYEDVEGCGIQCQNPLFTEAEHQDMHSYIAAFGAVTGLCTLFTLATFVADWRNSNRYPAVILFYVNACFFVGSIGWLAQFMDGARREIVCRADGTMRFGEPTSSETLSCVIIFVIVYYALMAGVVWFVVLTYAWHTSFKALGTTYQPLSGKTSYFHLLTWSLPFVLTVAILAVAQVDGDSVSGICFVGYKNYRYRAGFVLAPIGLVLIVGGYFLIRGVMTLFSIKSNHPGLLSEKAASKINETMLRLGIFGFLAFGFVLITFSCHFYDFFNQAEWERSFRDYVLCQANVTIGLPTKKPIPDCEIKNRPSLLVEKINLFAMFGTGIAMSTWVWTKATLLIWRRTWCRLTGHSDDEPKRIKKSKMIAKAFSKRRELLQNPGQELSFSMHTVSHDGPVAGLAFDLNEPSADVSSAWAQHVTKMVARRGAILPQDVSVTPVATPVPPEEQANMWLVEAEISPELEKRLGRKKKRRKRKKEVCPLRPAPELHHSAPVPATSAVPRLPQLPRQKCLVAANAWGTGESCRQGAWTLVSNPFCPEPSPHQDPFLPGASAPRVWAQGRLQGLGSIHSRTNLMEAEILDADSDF
Chain of Protein smoothened (Mus musculus) (P56726 whole entry): as above

Structure (SMILES): COc1cc(OC)c2c(=O)c(-c3ccc(OC)c(OCC=C(C)C)c3)coc2c1
- inhibition [1]: Active
- inhibition of growth at 0.25 µM (Medulloblastoma cell [2]): 26.3%
- inhibition of growth at 0.5 µM (Medulloblastoma cell [3]): 29.2%
- IC50 (Protein smoothened; read-out: IC50): 2.87 µM
- IC50 (Zinc finger protein GLI1; read-out: IC50): 5.7 µM
- Activity (MEF [4]): Active
- inhibition of growth at 0.125 µM (Medulloblastoma cell [5]): 5.9%
- Activity (MEF [6]): Active
- inhibition of growth at 1 µM (Medulloblastoma cell [7]): 35.6%
- inhibition of growth at 2 µM (Medulloblastoma cell [8]): 55.4%

Structure (SMILES): COc1cc(OC)c2c(=O)c(-c3ccc(OCC=C(C)C)c(OCC=C(C)C)c3)coc2c1
- inhibition of growth at 0.25 µM (Medulloblastoma cell [2]): 42.4%
- inhibition of growth at 0.5 µM (Medulloblastoma cell [3]): 46.6%
- inhibition of growth at 0.125 µM (Medulloblastoma cell [5]): 28.6%
- inhibition of growth at 1 µM (Medulloblastoma cell [7]): 55.9%
- inhibition of growth at 2 µM (Medulloblastoma cell [8]): 65.1%

Structure (SMILES): COc1cc(OC)c2c(=O)c(-c3cccc(OCc4ccc(C(F)(F)F)cc4)c3)coc2c1
- IC50 (Protein smoothened; read-out: IC50): 10.5 µM
- IC50 (Zinc finger protein GLI1; read-out: IC50): 26.7 µM

Structure (SMILES): COc1cc(OC)c2c(=O)c(-c3cccc(O)c3)coc2c1
- IC50 (Protein smoothened; read-out: IC50): > 30 µM
- IC50 (Zinc finger protein GLI1): Nd(Toxic)

Structure (SMILES): COc1cc(OC)c2c(=O)c(-c3ccc(OC)c(OC/C=C(\C)CCC=C(C)C)c3)coc2c1
- IC50 (Protein smoothened; read-out: IC50): 3.61 µM
- IC50 (Zinc finger protein GLI1; read-out: IC50): 21.2 µM

Structure (SMILES): COc1cc(OC)c2c(=O)c(-c3ccc(OCc4ccccc4)c(OC)c3)coc2c1
- IC50 (Protein smoothened; read-out: IC50): 6.92 µM
- IC50 (Zinc finger protein GLI1; read-out: IC50): 39.2 µM

Structure (SMILES): COc1cc(OC)c2c(=O)c(-c3ccc(OCc4ccccc4)c(OCc4ccccc4)c3)coc2c1
- inhibition of growth at 0.25 µM (Medulloblastoma cell [9]): 63.4%
- inhibition [1]: inactive
- inhibition of growth at 0.25 µM (Medulloblastoma cell [2]): 44.2%
- inhibition of growth at 0.5 µM (Medulloblastoma cell [3]): 51.4%
- IC50 (Protein smoothened; read-out: IC50): 0.29 µM
- inhibition of growth at 0.5 µM (Medulloblastoma cell [10]): 70%
- inhibition [11]: inactive
- inhibition [12]: inactive
- IC50 (Zinc finger protein GLI1; read-out: IC50): 57.7 µM
- inhibition of growth at 0.125 µM (Medulloblastoma cell [13]): 38.3%
- inhibition of growth at 0.125 µM (Medulloblastoma cell [5]): 33.3%
- inhibition of growth at 1 µM (Medulloblastoma cell [7]): 61.2%
- inhibition of growth at 2 µM (Medulloblastoma cell [8]): 66.6%

Structure (SMILES): COc1cc(OC)c2c(=O)c(-c3ccc(OC)c(OCc4ccc([N+](=O)[O-])cc4)c3)coc2c1
- IC50 (Protein smoothened; read-out: IC50): > 30 µM
- IC50 (Zinc finger protein GLI1): Nd(Toxic)

Structure (SMILES): COc1cc(OC)c2c(=O)c(-c3ccc(OCc4ccc(C(F)(F)F)cc4)c(OC)c3)coc2c1
- inhibition of growth at 0.25 µM (Medulloblastoma cell [9]): 53.1%
- inhibition [1]: inactive
- inhibition of growth at 0.25 µM (Medulloblastoma cell [2]): 23.5%
- inhibition of growth at 0.5 µM (Medulloblastoma cell [3]): 32.5%
- IC50 (Protein smoothened; read-out: IC50): 3.48 µM
- inhibition of growth at 0.5 µM (Medulloblastoma cell [10]): 60.1%
- inhibition [11]: inactive
- inhibition [12]: inactive
- IC50 (Zinc finger protein GLI1; read-out: IC50): 55.3 µM
- inhibition of growth at 0.125 µM (Medulloblastoma cell [13]): 33.5%
- inhibition of growth at 0.125 µM (Medulloblastoma cell [5]): 20.8%
- inhibition of growth at 1 µM (Medulloblastoma cell [7]): 51.8%
- inhibition of growth at 2 µM (Medulloblastoma cell [8]): 54.2%

Structure (SMILES): CS(=O)(=O)c1ccc(C(=O)Nc2ccc(Cl)c(-c3ccccn3)c2)c(Cl)c1
- inhibition [14]: inactive

Structure (SMILES): COc1cc(OC)c2c(=O)c(-c3ccc(OC)c(OCc4ccc(C(N)=O)cc4)c3)coc2c1
- IC50 (Protein smoothened; read-out: IC50): > 30 µM
- IC50 (Zinc finger protein GLI1): Nd(Toxic)

Structure (SMILES): COC(=O)c1ccc(COc2cc(-c3coc4cc(OC)cc(OC)c4c3=O)ccc2OC)cc1
- IC50 (Protein smoothened; read-out: IC50): > 30 µM
- IC50 (Zinc finger protein GLI1): Nd(Toxic)

Structure (SMILES): COc1cc(OC)c2c(=O)c(-c3ccc(OC/C=C(\C)CCC=C(C)C)c(OC)c3)coc2c1
- IC50 (Protein smoothened): Nd(Toxic)
- IC50 (Zinc finger protein GLI1): Nd(Toxic)

Structure (SMILES): COc1cc(OC)c2c(=O)c(-c3ccc(OC)c(OCc4ccc(C#N)cc4)c3)coc2c1
- IC50 (Protein smoothened; read-out: IC50): 16 µM
- IC50 (Zinc finger protein GLI1): Nd(Toxic)

Structure (SMILES): COc1cc(OC)c2c(=O)c(-c3ccc(OCC=C(C)C)c(OC)c3)coc2c1
- IC50 (Protein smoothened; read-out: IC50): 6.97 µM
- IC50 (Zinc finger protein GLI1; read-out: IC50): 10.7 µM

Structure (SMILES): COc1cc(OC)c2c(=O)c(-c3cccc(OCC=C(C)C)c3)coc2c1
- IC50 (Protein smoothened; read-out: IC50): > 30 µM
- IC50 (Zinc finger protein GLI1; read-out: IC50): > 20 µM

Structure (SMILES): COc1cc(OC)c2c(=O)c(-c3ccc(OC)c(OCc4ccc(C(F)(F)F)cc4)c3)coc2c1
- inhibition [1]: Active
- inhibition of growth at 0.25 µM (Medulloblastoma cell [2]): 40.6%
- inhibition of growth at 0.5 µM (Medulloblastoma cell [3]): 44.5%
- IC50 (Protein smoothened; read-out: IC50): 2.58 µM
- IC50 (Zinc finger protein GLI1; read-out: IC50): 11.5 µM
- Activity (MEF [4]): Active
- inhibition of growth at 0.125 µM (Medulloblastoma cell [5]): 37.7%
- Activity (MEF [6]): Active
- inhibition of growth at 1 µM (Medulloblastoma cell [7]): 50.9%
- inhibition of growth at 2 µM (Medulloblastoma cell [8]): 54%

Structure (SMILES): COc1cc(OC)c2c(=O)c(-c3ccc(OC)c(OCc4ccccc4)c3)coc2c1
- IC50 (Protein smoothened; read-out: IC50): 3.72 µM
- IC50 (Zinc finger protein GLI1; read-out: IC50): 17.1 µM
